From publication PMC8158791 (ACS Omega, 2021)

Assays:
[1] = Cytotoxicity assay against Vero cell line; type: cell-based, monkey; settings: monkey, Vero cells (monkey kidney cell line)
[2] = system: chloroquine-sensitive strain 3D7 of Plasmodium falciparum; assay: In vitro antimalarial assay; type: cell-based; settings: for activity in CQ-sensitive strain (in words): 3D7; for IC50: Plasmodium falciparum, 3D7, 72 h, read-out: IC50 Pf3D7; for selectivity index (SI) Pf3D7: ratio CC50 (VERO)/IC50 (Pf3D7)
[3] = system: Plasmodium yoelii nigeriensis (a multidrug-resistant) parasite; assay: In vivo antimalarial assay in Swiss mice; settings: for cure on day 28: cured/treated; for survival on day 28: survivors/treated
How it was run: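 Multidrug-resistant P. yoelii nigeriensis infection in albino Swiss mice, five per group. Test compound given orally at 100 mg/kg daily × 4 days. Reference: α/β-arteether 7.5 mg/kg × 3 days. Untreated infected controls were included. Parasitaemia was assessed by Giemsa-stained smears, with % suppression on day 4 post infection. Survival and cure were followed to day 28, and MST was recorded.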

[4] = system: chloroquine-resistant strain K1 of Plasmodium falciparum; assay: In vitro antimalarial assay; type: cell-based; settings: for IC50: Plasmodium falciparum, K1, 72 h, read-out: IC50 PfK1; for selectivity index (SI) PfK1: ratio CC50 (VERO)/IC50 (PfK1)
VERO cell line = assay: Cytotoxicity assay against Vero cell line; type: cell-based, monkey; settings: read-out: cytotoxicity CC50 in VERO cell line; VERO cells, 72 h, resazurin
[5] = 100 mg/kg × 4 days, oral, P. yoelii-MDR
[6] = 7.5 mg/kg × 3 days, reference drug

| Structure (SMILES) | IC50 [2] [nM] | selectivity index (SI) Pf3D7 [2] | IC50 [4] [nM] | selectivity index (SI) PfK1 [4] | further results |
| --- | --- | --- | --- | --- | --- |
| COc1cc([C@@H]2c3cc4c(cc3[C@H](O)[C@H]3COC(=O)[C@H]23)OCO4)cc(OC)c1OC [Podophyllotoxin, reference compound] | – | – | – | – | CC50 at 72 h [1]: 4000 nM |
| CN(c1ccnc2cc(C(F)(F)F)ccc12)[C@@H](Cc1ccccc1)CN1CCCCC1 [10f, (S)-N-Methyl-N-(1-phenyl-3-(piperidin-1-yl)propan-2-yl)-7-(trifluoromethyl)quinolin-4-amine] | 1370 ± 520 | – | – | – | activity in CQ-sensitive strain (in words) [2]: inactive |
| CN(c1ccnc2cc(C(F)(F)F)ccc12)[C@@H](Cc1ccccc1)CN1CCCC1 [10g, (S)-N-Methyl-N-(1-phenyl-3-(pyrrolidin-1-yl)propan-2-yl)-7-(trifluoromethyl)quinolin-4-amine] | 680 ± 160 | 58 | 1770 | 22 | MST ([3]; 100 mg/kg × 4 days, oral): 7.2 days; % suppression on day 4 post infection [3, 5]: 62.30%; cure on day 28 ([3]; 100 mg/kg × 4 days, oral): 0/5 cured; survival on day 28 ([3]; 100 mg/kg × 4 days, oral): 0/5 |
| CN(CCCN1CCCC1)c1ccnc2cc(C(F)(F)F)ccc12 [11d, N-Methyl-N-(3-(pyrrolidin-1-yl)propyl)-7-(trifluoromethyl)quinolin-4-amine] | 90 ± 20 | – | 310 ± 150 | 252 | CC50 (VERO cell line): 78200 nM; MST ([3]; 100 mg/kg × 4 days, oral): 8.8 days; % suppression on day 4 post infection [3, 5]: 99.85%; cure on day 28 ([3]; 100 mg/kg × 4 days, oral): 0/5 cured; survival on day 28 ([3]; 100 mg/kg × 4 days, oral): 0/5 |
| CN(c1ccnc2cc(Cl)ccc12)[C@@H](Cc1ccccc1)CN1CCCC1 [10c, (S)-7-Chloro-N-methyl-N-(1-phenyl-3-(pyrrolidin-1-yl)propan-2-yl)quinolin-4-amine] | 60 ± 160 | 963 | 100 | 577 | MST ([3]; 100 mg/kg × 4 days, oral): 9 days; % suppression on day 4 post infection [3, 5]: 93.99%; cure on day 28 ([3]; 100 mg/kg × 4 days, oral): 0/5 cured; survival on day 28 ([3]; 100 mg/kg × 4 days, oral): 0/5 |
| CC(C)C[C@@H](CN1CCCCC1)N(C)c1ccnc2cc(C(F)(F)F)ccc12 [9g, (S)-N-Methyl-N-(4-methyl-1-(piperidin-1-yl)pentan-2-yl)-7-(trifluoromethyl)quinolin-4-amine] | 2000 ± 60 | 21 | 2040 ± 400 | 21 | – |
| CN(CCCN1CCOCC1)c1ccnc2cc(C(F)(F)F)ccc12 [11c, N-Methyl-N-(3-morpholinopropyl)-7-(trifluoromethyl)quinolin-4-amine] | 880 ± 280 | >227 | 820 ± 60 | >243 | – |
| CC(C)C[C@@H](CN1CCOCC1)N(C)c1ccnc2cc(C(F)(F)F)ccc12 [9f, (S)-N-Methyl-N-(4-methyl-1-morpholinopentan-2-yl)-7-(trifluoromethyl)quinolin-4-amine] | 2720 ± 1440 | 25 | 2250 ± 770 | 30 | – |
| CCN(CC)CCCC(C)Nc1ccnc2cc(Cl)ccc12 (centres unmarked) [chloroquine, reference compound] | – | – | 795 ± 150 | – | – |
| CCN(CC)C[C@H](CC(C)C)N(C)c1ccnc2cc(Cl)ccc12 [9e, (S)-N^2-(7-Chloroquinolin-4-yl)-N^1,N^1-diethyl-N^2,4-dimethylpentane-1,2-diamine] | 230 ± 100 | 262 | 540 ± 30 | 112 | – |
| CCN(CC)C[C@H](Cc1ccccc1)N(C)c1ccnc2cc(C(F)(F)F)ccc12 [10h, (S)-N^1,N^1-Diethyl-N^2-methyl-3-phenyl-N^2-(7-(trifluoromethyl)quinolin-4-yl)propane-1,2-diamine] | 1750 ± 160 | – | – | – | activity in CQ-sensitive strain (in words) [2]: inactive |
| CC(C)C[C@@H](CN1CCCCC1)N(C)c1ccnc2cc(Cl)ccc12 [9c, (S)-7-Chloro-N-methyl-N-(4-methyl-1-(piperidin-1-yl)pentan-2-yl)quinolin-4-amine] | 150 ± 140 | 463 | 420 ± 230 | 166 | – |
| CC(C)C[C@@H](CN1CCCC1)N(C)c1ccnc2cc(C(F)(F)F)ccc12 [9h, (S)-N-Methyl-N-(4-methyl-1-(pyrrolidin-1-yl)pentan-2-yl)-7-(trifluoromethyl)quinolin-4-amine] | 1240 | 42 | 1600 ± 910 | 33 | – |
| CN(c1ccnc2cc(C(F)(F)F)ccc12)[C@@H](Cc1ccccc1)CN1CCOCC1 [10e, (S)-N-Methyl-N-(1-morpholino-3-phenylpropan-2-yl)-7-(trifluoromethyl)quinolin-4-amine] | 3890 ± 500 | – | – | – | activity in CQ-sensitive strain (in words) [2]: inactive |
| CC(C)CC(CN1CCOCC1)N(C)c1ccnc2cc(Cl)ccc12 (centres unmarked) [9b, 7-Chloro-N-methyl-N-(4-methyl-1-morpholinopentan-2-yl)quinolin-4-amine] | 1160 ± 260 | 44 | 1190 ± 530 | 43 | CC50 (VERO cell line): 50800 nM |
| CN(CCCN1CCCC1)c1ccnc2cc(Cl)ccc12 [11b, 7-Chloro-N-methyl-N-(3-(pyrrolidin-1-yl)propyl)quinolin-4-amine] | 190 | 422 | 110 ± 70 | 729 | CC50 (VERO cell line): 80200 nM; MST ([3]; 100 mg/kg × 4 days, oral): 8.8 days; % suppression on day 4 post infection [3, 5]: 99.8%; cure on day 28 ([3]; 100 mg/kg × 4 days, oral): 0/5 cured; survival on day 28 ([3]; 100 mg/kg × 4 days, oral): 0/5 |
| CN(c1ccnc2cc(Cl)ccc12)[C@@H](Cc1ccccc1)CN1CCCCC1 [10b, (S)-7-Chloro-N-methyl-N-(1-phenyl-3-(piperidin-1-yl)propan-2-yl)quinolin-4-amine] | 280 ± 130 | – | 490 ± 150 | 142 | – |
| CN(c1ccnc2cc(Cl)ccc12)[C@@H](Cc1ccccc1)CN1CCOCC1 [10a, (S)-7-Chloro-N-methyl-N-(1-morpholino-3-phenylpropan-2-yl)quinolin-4-amine] | 1200 ± 780 | 28 | 1380 ± 70 | 24 | – |
| CCN(CC)C[C@H](Cc1ccccc1)N(C)c1ccnc2cc(Cl)ccc12 [10d, (S)-N^2-(7-Chloroquinolin-4-yl)-N^1,N^1-diethyl-N^2-methyl-3-phenylpropane-1,2-diamine] | 210 ± 110 | 376 | 330 ± 60 | 240 | – |
| CN(CCCN1CCCCC1)c1ccnc2cc(Cl)ccc12 [11a, 7-Chloro-N-methyl-N-(3-(piperidin-1-yl)propyl)quinolin-4-amine] | 40 | – | 60 ± 40 | 1782 | CC50 (VERO cell line): 107000 nM |
| CCN(CC)C[C@H](CC(C)C)N(C)c1ccnc2cc(C(F)(F)F)ccc12 [9i, (S)-N^1,N^1-diethyl-N^2,4-dimethyl-N^2-(7-(trifluoromethyl)quinolin-4-yl)pentane-1,2-diamine] | 3800 ± 1050 | 14 | 2500 ± 1030 | 21 | – |
| CCO[C@H]1O[C@@H]2O[C@@]3(C)CC[C@H]4[C@H](C)CC[C@@H]([C@H]1C)[C@@]24OO3 [α/β-arteether, reference compound] | – | – | – | – | % suppression on day 4 post infection [3, 6]: 100%; MST [3, 6]: >28 days; cure on day 28 [3, 6]: 5/5 cured; survival on day 28 [3, 6]: 5/5 |
| CC(C)C[C@@H](CN1CCCC1)N(C)c1ccnc2cc(Cl)ccc12 [9d, (S)-7-Chloro-N-methyl-N-(4-methyl-1-(pyrrolidin-1-yl)pentan-2-yl)quinolin-4-amine] | 80 | 588 | 180 ± 150 | 261 | MST ([3]; 100 mg/kg × 4 days, oral): 9.4 days; % suppression on day 4 post infection [3, 5]: 99.99%; cure on day 28 ([3]; 100 mg/kg × 4 days, oral): 0/5 cured; survival on day 28 ([3]; 100 mg/kg × 4 days, oral): 0/5 |
